From ChEMBL document CHEMBL3745596, “Chlorophenoxy aminoalkyl derivatives as histamine H(3)R ligands and antiseizure agents” (Bioorg Med Chem, 2016)
The source made the active and inactive calls.

Experiments:
Rattus norvegicus [1] = assay: Neurotoxicity in Sprague-Dawley rat at 30 mg/kg, ip after 2 hrs by rotarod test; format: toxicity, organism-based; details: in vivo
In short: (§1)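 Male Sprague–Dawley rats given compound ip as a suspension in 0.5% methylcellulose, groups of four. Rotarod: 1 inch knurled rod at 6 rpm; three falls within 1 min counts as neurotoxic. Scored as number toxic/number tested at pretreatment times between 0.25 and 4 h, or at the stated time.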

Mus musculus [2] = assay: Neurotoxicity in CF1 albino mouse at 30 mg/kg, ip after 0.5 hrs by rotarod test; format: toxicity, organism-based; details: in vivo
In short: (§2)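 Rotarod neurotoxicity in male albino CF-1 mice dosed ip with compound suspended in 0.5% methylcellulose. Animal placed on a 1 inch diameter knurled plastic rod rotating at 6 rpm. Neurotoxicity scored when the animal falls off three times within 1 min. Readout is number of animals toxic/number tested at the stated time after dosing. TD50 with 95% confidence interval from the quantitative study.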

Mus musculus [3] = assay: Anticonvulsant activity in CF1 albino mouse assessed as protection against maximal electroshock-induced seizure at 10 mg/kg, ip after 0.5 hrs; format: functional, organism-based
In short: (§3)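 Male CF-1 mice dosed ip as suspension in 0.5% methylcellulose. Corneal electrodes deliver 60 Hz alternating current, 50 mA for […], after a drop of 0.5% tetracaine HCl in 0.9% NaCl per eye. Protection means abolition of hindlimb tonic extension; scored as protected/tested, or ED50 with 95% confidence interval.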

Mus musculus [4] = assay: Analgesic activity in mouse assessed as inhibition of formalin-induced paw licking behavior at 16 mg/kg, ip after 0.25 hrs; format: functional, organism-based
In short: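 Male albino mice, ip in 0.5% methylcellulose; 0.5% formalin injected sub-dermally into right hindpaw plantar surface 0.25 h after dosing. Paw licking observed for the first 2 min of each 5-min epoch up to 40 min after dosing; cumulative licking duration compared with vehicle-pretreated group, acute and inflammatory phases.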

Histamine H3 receptor = Histamine H3 receptor (Homo sapiens, UniProt Q9Y5N1); assay: Displacement of [3H]-Nalpha-methylhistamine from human recombinant histamine H3 receptor expressed in HEK293 cells after 90 mins; format: cell-based
Chain of Histamine H3 receptor (Q9Y5N1 whole entry): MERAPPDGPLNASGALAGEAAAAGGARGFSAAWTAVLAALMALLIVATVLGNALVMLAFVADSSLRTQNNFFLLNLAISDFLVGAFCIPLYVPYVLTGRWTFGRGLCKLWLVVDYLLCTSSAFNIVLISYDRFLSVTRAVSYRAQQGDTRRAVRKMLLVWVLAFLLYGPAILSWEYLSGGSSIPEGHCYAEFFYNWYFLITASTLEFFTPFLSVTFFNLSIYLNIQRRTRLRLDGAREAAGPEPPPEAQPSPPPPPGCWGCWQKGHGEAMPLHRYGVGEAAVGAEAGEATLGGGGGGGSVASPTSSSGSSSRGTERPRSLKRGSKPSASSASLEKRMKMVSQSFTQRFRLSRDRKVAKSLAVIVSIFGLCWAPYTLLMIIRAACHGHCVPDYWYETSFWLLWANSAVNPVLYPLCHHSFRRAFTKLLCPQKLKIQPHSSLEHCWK

Mus musculus [5] = assay: Anticonvulsant activity in CF1 albino mouse assessed as protection against maximal electroshock-induced seizure at 100 mg/kg, ip after 0.5 hrs; format: functional, organism-based; in short: as §3
Mus musculus [6] = assay: Neurotoxicity in CF1 albino mouse at 10 mg/kg, ip after 0.5 hrs by rotarod test; format: toxicity, organism-based; details: in vivo
In short: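 Rotarod neurotoxicity in male CF-1 mice dosed ip as 0.5% methylcellulose suspension: mouse placed on 1 inch knurled rod rotating at 6 rpm; toxicity when the animal falls off three times within 1 min, with other signs noted. Scored as toxic/tested at 0.5 h and 4 h.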

Mus musculus [7] = assay: Anticonvulsant activity in CF1 albino mouse assessed as protection against subcutaneous pentetrazole-induced seizure at 30 mg/kg, ip after 4 hrs; format: functional, organism-based
In short: (§4)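 Male CF-1 mice, ip in 0.5% methylcellulose; pentetrazole at CD97 (85 mg/kg) injected subcutaneously in a loose fold of neck skin. Observed 30 min; absence of even a threshold seizure (single clonic spasm lasting at least 5 s) counted as protection. Scored protected/tested, or ED50.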

Rattus norvegicus [8] = assay: Anticonvulsant activity in Sprague-Dawley rat assessed as protection against maximal electroshock-induced seizure at 30 mg/kg, ip after 1 hr; format: functional, organism-based
Mus musculus [9] = assay: Neurotoxicity in CF1 albino mouse at 30 mg/kg, ip after 0.25 to 4 hrs by rotarod test; format: toxicity, organism-based; details: in vivo; in short: as §2
Mus musculus [10] = assay: Neurotoxicity in CF1 albino mouse assessed as unable to grasp rotarod and death at 300 mg/kg, ip after 0.5 hrs by rotarod test; format: toxicity, organism-based; details: in vivo
In short: (§5)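 Male albino CF-1 mice dosed ip with compound suspended in 0.5% methylcellulose, then placed on a 1-inch knurled plastic rod turning at 6 rpm. A fall three times within 1 min counted as neurotoxicity. Observations were made at 0.5 h and 4 h after dosing. Result given as animals showing toxicity per animals tested, with the kind of toxicity recorded.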

Rattus norvegicus [11] = assay: Anticonvulsant activity in ip dosed Sprague-Dawley rat assessed as protection against maximal electroshock-induced seizure after 1 hr; format: functional
Mus musculus [12] = assay: Anticonvulsant activity in CF1 albino mouse assessed as protection against maximal electroshock-induced seizure at 30 mg/kg, ip after 4 hrs; format: functional, organism-based; in short: as §3
Mus musculus [13] = assay: Neurotoxicity in CF1 albino mouse at 60 mg/kg, ip after 1 to 4 hrs by rotarod test; format: toxicity, organism-based; details: in vivo; in short: as §2
Mus musculus [14] = assay: Neurotoxicity in ip dosed CF1 albino mouse after 0.25 hrs by rotarod test; format: toxicity, organism-based; details: in vivo
In short: as §2, with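 “dosing.” for “dosing. TD50 with 95% confidence interval from the quantitative study.”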

Mus musculus [15] = assay: Anticonvulsant activity in CF1 albino mouse assessed as protection against maximal electroshock-induced seizure at 3 mg/kg, ip after 0.5 hrs; format: functional, organism-based; in short: as §3
Rattus norvegicus [16] = assay: Protective index, ratio of TD50 for ip dosed Sprague-Dawley rat to ED50 for ip dosed Sprague-Dawley rat assessed as protection against maximal electroshock-induced seizure after 1 hr; format: functional
In short: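 PI = TD50/ED50. Male CF-1 mice or male Sprague–Dawley rats given compound ip as 0.5% methylcellulose suspension. MES: 60 Hz corneal current, 50 mA mice or 150 mA rats, for […] after tetracaine eye drops; protection is abolition of hindlimb tonic extension.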

Mus musculus [17] = assay: Anticonvulsant activity in ip dosed CF1 albino mouse assessed as protection against subcutaneous pentetrazole-induced seizure after 0.25 hrs; format: functional; in short: as §4
Rattus norvegicus [18] = assay: Neurotoxicity in Sprague-Dawley rat at 30 mg/kg, ip after 1 hr by rotarod test; format: toxicity, organism-based; details: in vivo; in short: as §1
Rattus norvegicus [19] = assay: Neurotoxicity in Sprague-Dawley rat at 30 mg/kg, ip after 0.25 hrs by rotarod test; format: toxicity, organism-based; details: in vivo; in short: as §1
Rattus norvegicus [20] = assay: Neurotoxicity in ip dosed Sprague-Dawley rat after 0.5 hrs by rotarod test; format: toxicity, organism-based; details: in vivo
Rattus norvegicus [21] = assay: Neurotoxicity in Sprague-Dawley rat at 30 mg/kg, ip after 4 hrs by rotarod test; format: toxicity, organism-based; details: in vivo; in short: as §1
Mus musculus [22] = assay: Anticonvulsant activity in CF1 albino mouse assessed as protection against subcutaneous pentetrazole-induced seizure at 100 mg/kg, ip after 0.5 hrs; format: functional, organism-based; in short: as §4
Mus musculus [23] = assay: Anticonvulsant activity in CF1 albino mouse assessed as protection against subcutaneous pentetrazole-induced seizure at 30 mg/kg, ip after 0.5 hrs; format: functional, organism-based; in short: as §4
Rattus norvegicus [24] = assay: Anticonvulsant activity in Sprague-Dawley rat assessed as protection against maximal electroshock-induced seizure at 30 mg/kg, ip after 2 hrs; format: functional, organism-based
Mus musculus [25] = assay: Neurotoxicity in CF1 albino mouse assessed as unable to grasp rotarod, death, diarrhea, loss of righting reflux and clonic seizure at 100 mg/kg, ip after 0.5 hrs by rotarod test; format: toxicity, organism-based; details: in vivo; in short: as §5
Mus musculus [26] = assay: Protective index, ratio of TD50 for ip dosed CF1 albino mouse to ED50 for ip dosed CF1 albino mouse assessed as protection against maximal electroshock-induced seizure after 0.25 hrs; format: functional
Mus musculus [27] = assay: Anticonvulsant activity in CF1 albino mouse assessed as protection against subcutaneous pentetrazole-induced seizure at 300 mg/kg, ip after 0.5 hrs; format: functional, organism-based; in short: as §4
Rattus norvegicus [28] = assay: Anticonvulsant activity in Sprague-Dawley rat assessed as protection against maximal electroshock-induced seizure at 30 mg/kg, po; format: functional
Mus musculus [29] = assay: Neurotoxicity in CF1 albino mouse at 100 mg/kg, ip after 4 hrs by rotarod test; format: toxicity, organism-based; details: in vivo; in short: as §2
Mus musculus [30] = assay: Anticonvulsant activity in ip dosed CF1 albino mouse assessed as protection against maximal electroshock-induced seizure after 0.25 hrs; format: functional; in short: as §3

## CC1CCCN(CCCCCCCOc2ccc(Cl)cc2)C1.O=C(O)C(=O)O (stereo unspecified)
Rattus norvegicus [1]
  Activity: Non-toxic
Mus musculus [2]
  Activity: Non-toxic
Mus musculus [3]
  Activity: inactive
Mus musculus [4]
  Activity: inactive
Histamine H3 receptor
  Ki: 180 nM
Mus musculus [5]
  Activity: Active
Mus musculus [6]
  Activity: Non-toxic
Mus musculus [7]
  Activity: inactive
Rattus norvegicus [8]
  Activity: Active
Mus musculus [9]
  Activity: Non-toxic
Mus musculus [10]
  Activity: Toxic
Rattus norvegicus [11]
  ED50: 13.2 mg/kg
Mus musculus [12]
  Activity: Active
Mus musculus [13]
  Activity: Non-toxic
Mus musculus [14]
  TD50 (median neurotoxic dose): 48.28 mg/kg
Mus musculus [15]
  Activity: inactive
Rattus norvegicus [16]
  Ratio TD50/ED50: 3.8
Mus musculus [17]
  ED50: > 47 mg/kg
Rattus norvegicus [18]
  Activity: Non-toxic
Rattus norvegicus [19]
  Activity: Non-toxic
Rattus norvegicus [20]
  ED50: 50.35 mg/kg
Rattus norvegicus [21]
  Activity: Non-toxic
Mus musculus [22]
  Activity: inactive
Mus musculus [23]
  Activity: inactive
Rattus norvegicus [24]
  Activity: Active
Mus musculus [25]
  Activity: Toxic
Mus musculus [26]
  Ratio TD50/ED50: 3
Mus musculus [27]
  Activity: inactive
Rattus norvegicus [28]
  Activity: 25%
Mus musculus [29]
  Activity: Non-toxic
Mus musculus [30]
  ED50: 16.1 mg/kg
